Reference: publication PMC10424151 (Molecular Therapy. Nucleic Acids, 2023)

How the values were obtained:
[1] = Dynamic light-scattering measurement of hydrodynamic radius; assay type: physicochemical; conditions: DLS, 100 μM peptide + 1 μM bDNA, 1 h incubation, 25 °C
Procedure, shortened: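 bDNA was dissolved in self-assembly buffer, pH 7.4, and filtered through 0.22 µm. Linear peptide (100 µM) was incubated with 1 µM bDNA for 1 h, with peptide alone as control. DLS was read at 658 nm with a 175° scattering angle at 25°C, averaging triplicate readings. Rh came from autocorrelation analysis via the translational diffusion coefficient and the Stokes-Einstein relation.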

[2] = Zeta potential measurement; assay type: physicochemical; conditions: 1 μM bDNA + 100 μM peptide, 1 h, 25 °C
Procedure, shortened: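 bDNA (1 μM) incubated 1 h with 100 μM linear test peptide. bDNA alone and peptide alone at the same concentrations incubated 1 h at 25 °C as controls. Zeta potential […] by the Smoluchowski approximation. Values are the mean of triplicate readings.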

[3] = test system: bDNAaso; assay: Isothermal titration calorimetry of linear peptides with bDNA; assay type: binding; conditions: 25 °C, 1 μM bDNA titrated with 100 μM peptide, 1× TEAM buffer pH 7.4
[4] = target: T1, DNase I (Homo sapiens, UniProt P24855); assay: DNase I stability assay; assay type: in vitro ADME; conditions: for stability of peptide-bDNA complex in the presence of DNase I: 1 μM bDNA + 50 or 100 μM peptide, 10 U/mL DNase I, up to 30 min, 37 °C, 2% AGE
T1 sequence (P24855 23-282): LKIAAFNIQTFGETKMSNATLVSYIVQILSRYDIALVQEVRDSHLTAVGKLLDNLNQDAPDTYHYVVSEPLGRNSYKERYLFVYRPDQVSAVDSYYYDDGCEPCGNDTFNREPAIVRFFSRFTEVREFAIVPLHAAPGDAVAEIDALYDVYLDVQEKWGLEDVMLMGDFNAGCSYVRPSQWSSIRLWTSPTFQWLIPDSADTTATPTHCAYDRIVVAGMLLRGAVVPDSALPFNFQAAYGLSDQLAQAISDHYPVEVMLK
Procedure, shortened: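 Complexes of 1 µM bDNA pre-incubated with 100 µM linear peptide were exposed to 10 U/mL DNase I for 15 and 30 min. A second set used 1 µM bDNA with 50 µM linear peptide, digested for 5, 10, 20 and 30 min at 37°C. Digests were run on 2% agarose gels at 80 V for 25 min, and stability was judged from band intensity.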

[5] = Release of bDNA from peptide complexes; assay type: in vitro ADME; conditions: 1 μM bDNAaso + 100 μM W4R4 in serum-free DMEM, 1% SDS, 30 min, 2% agarose gel
Procedure, shortened: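 Gel-shift release: 1 μM bDNAaso was complexed with 100 μM test peptide in 20 μL serum-free DMEM for 1 h at room temperature. The complex was exposed to 1% SDS for 30 min, then run on 2% agarose for 25 min at constant 80 V and the gel imaged.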

[6] = test system: HCT-116 cells; assay: Cellular uptake of Alexa 488-labeled bDNA by FACS; assay type: cell-based; conditions: HCT-116, 75 nM Alexa 488-labeled bDNA + 25 μM peptide, overnight
Procedure, shortened: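 HCT-116 cells (2×10^5 per well) seeded overnight in serum-free DMEM, then washed twice with PBS. Alexa 488-bDNA (75 nM) premixed with test peptide (25 μM) in DMEM about 30 min at room temperature, added to cells and left overnight at 37 °C. Cells detached with 0.25% trypsin/0.53 mM EDTA (5 min, 37 °C), pelleted at 700 × g for 5 min, washed twice, resuspended in PBS and analysed by flow cytometry.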

[7] = test system: Alexa 488 bDNA; assay: Absorbance; assay type: binding; conditions: 1 μM Alexa 488 bDNA, peptide/bDNA 0:1 to 100:1, 1 h, 25 °C, 495 nm
Procedure, shortened: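 Alexa 488-labelled bDNA (1 μM) incubated 1 h at 25 °C with linear test peptide at peptide/bDNA molar ratios 0:1 to 100:1. UV-vis absorbance spectra recorded over 450–550 nm. Hypochromicity expressed as ΔOD_r = (OD0 − OD)/OD0, where OD0 is free labelled bDNA and OD is the bDNA–peptide complex, then plotted against molar ratio.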

[8] = test system: bDNAaso; assay: CD titration of bDNAaso with linear peptides; assay type: binding; conditions: 1 μM bDNA, 5 to 100 μM peptide, 25 °C (Figures 4G and S13G)

change of hydrodynamic radii of the peptide in the presence of bDNAs [1]	zeta potential of bDNA in the presence of the peptide [2]	binding affinity to bDNAaso relative to other peptide-bound bDNAs (ITC) [3]	stability of peptide-bDNA complex in the presence of DNase I [4]	effect of SDS on the W4R4-bDNAaso complex [5]	protection of peptide-bound bDNAs against nuclease degradation ([4]; peptide-bound bDNAs, Figures S19 and S20)	Substance	cellular internalization relative to W3R3 (FACS) [6]	change in absorbance of Alexa 488 bDNA with increasing molar ratio of peptide [7]	CD peak intensities of bDNA in peptide-bDNA complex [8]
increased significantly	positive zeta potential	about nine times higher	retained the stability	triggered the release	–	Ac-WWWWGGRRRR-Am [W4R4]	1.7 fold	significant decline in absorbance	flattened to the baseline
increased significantly	–	–	degraded close to the control	–	20%	Ac-WWWWGGHHHH-Am [W4H4]	–	no significant alteration in absorbance	–
moderate increase	–	–	retained the stability	–	–	Ac-WWWGGGRRR-Am [W3R3]	–	–	–
moderate increase	–	–	–	–	–	Ac-WWWGGHHHH-Am [W3H4]	–	–	–
